Test results from ChEMBL document CHEMBL1140861, “Short antisense oligonucleotides with novel 2'-4' conformationaly restricted nucleoside analogues show improved potency without increased toxicity in animals” (J Med Chem, 2009).
Calls of active or inactive are those of the source. No cut-off for these calls is given here.

Legend:
Mus musculus [1] = assay: Reduction of PTEN mRNA level in BALB/c mouse liver at 60 mg/kg, ip after 72 hrs; type: functional, organism-based; set-up: dose 60 mg/kg
Mus musculus [2] = assay: Toxicity in BALB/c mouse assessed as reduction in body weight at 1.5 mg/kg, ip administered twice a week for 3 weeks measured after 72 hrs of last dose; type: organism-based; set-up: dose 1.5 mg/kg, route intraperitoneal; conditions: in vivo
How it was run: (§1)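 Male Balb/c mice, 6 weeks old, dosed ip twice weekly for 3 weeks at 0.5, 1.5, 4.7 and 15 mg/kg (two ASOs) or 0.7, 2.3, 7.2 and 23 mg/kg (MOE control); sacrificed 72 h after last dose; ALT, liver PTEN mRNA, liver and spleen weights and body weight gain assessed; ED50 derived; errors as sd.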

Mus musculus [3] = assay: Reduction of PTEN mRNA level in ip dosed BALB/c mouse liver after 72 hrs; type: functional
Mus musculus [4] = assay: Reduction of PTEN mRNA level in BALB/c mouse liver at 37 mg/kg, ip after 72 hrs; type: functional, organism-based; set-up: dose 37 mg/kg
Mus musculus [5] = assay: Hepatotoxicity in BALB/c mouse assessed as increase in liver ALT level at 15 mg/kg, ip administered twice a week for 3 weeks measured after 72 hrs of last dose; type: toxicity, organism-based; set-up: dose 15 mg/kg, route intraperitoneal; conditions: in vivo; how it was run: as §1
Mus musculus [6] = assay: Hepatotoxicity in BALB/c mouse assessed as increase in liver ALT level at 1.5 mg/kg, ip administered twice a week for 3 weeks measured after 72 hrs of last dose; type: toxicity, organism-based; set-up: dose 1.5 mg/kg, route intraperitoneal; conditions: in vivo; how it was run: as §1
Mus musculus [7] = assay: Toxicity in BALB/c mouse assessed as reduction in body weight at 0.5 mg/kg, ip administered twice a week for 3 weeks measured after 72 hrs of last dose; type: organism-based; set-up: dose 0.5 mg/kg, route intraperitoneal; conditions: in vivo; how it was run: as §1
Mus musculus [8] = assay: Toxicity in BALB/c mouse assessed as reduction in body weight at 15 mg/kg, ip administered twice a week for 3 weeks measured after 72 hrs of last dose; type: organism-based; set-up: dose 15 mg/kg, route intraperitoneal; conditions: in vivo; how it was run: as §1
Mus musculus [9] = assay: Reduction of PTEN level in ip dosed BALB/c mouse liver at 37 mg/kg by Western blot analysis; type: functional, organism-based; set-up: dose 37 mg/kg
Mus musculus [10] = assay: Hepatotoxicity in BALB/c mouse assessed as increase in liver ALT level at 2.3 mg/kg, ip administered twice a week for 3 weeks measured after 72 hrs of last dose; type: toxicity, organism-based; set-up: dose 2.3 mg/kg, route intraperitoneal; conditions: in vivo; how it was run: as §1
Mus musculus [11] = assay: Toxicity in BALB/c mouse assessed as reduction in body weight at 4.7 mg/kg, ip administered twice a week for 3 weeks measured after 72 hrs of last dose; type: organism-based; set-up: dose 4.7 mg/kg, route intraperitoneal; conditions: in vivo; how it was run: as §1
Mus musculus [12] = assay: Hepatotoxicity in BALB/c mouse assessed as increase in liver ALT level at 23 mg/kg, ip administered twice a week for 3 weeks measured after 72 hrs of last dose; type: toxicity, organism-based; set-up: dose 23 mg/kg, route intraperitoneal; conditions: in vivo; how it was run: as §1
Mus musculus [13] = assay: Hepatotoxicity in BALB/c mouse assessed as increase in liver ALT level at 4.7 mg/kg, ip administered twice a week for 3 weeks measured after 72 hrs of last dose; type: toxicity, organism-based; set-up: dose 4.7 mg/kg, route intraperitoneal; conditions: in vivo; how it was run: as §1
Mus musculus [14] = species: Mus musculus; assay: Binding affinity to mouse PTEN mRNA assessed as melting temperature
How it was run: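 Tm of ASO–RNA duplex, i.e. melting temperature of the ASO hybridised to its complementary RNA.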

Mus musculus [15] = assay: Hepatotoxicity in BALB/c mouse assessed as increase in liver ALT level at 60 mg/kg, ip after 72 hrs; type: toxicity, organism-based; set-up: dose 60 mg/kg, route intraperitoneal; conditions: in vivo
Mus musculus [16] = assay: Hepatotoxicity in BALB/c mouse assessed as increase in liver ALT level at 0.7 mg/kg, ip administered twice a week for 3 weeks measured after 72 hrs of last dose; type: toxicity, organism-based; set-up: dose 0.7 mg/kg, route intraperitoneal; conditions: in vivo; how it was run: as §1
Mus musculus [17] = assay: Hepatotoxicity in BALB/c mouse assessed as increase in liver ALT level at 0.5 mg/kg, ip administered twice a week for 3 weeks measured after 72 hrs of last dose; type: toxicity, organism-based; set-up: dose 0.5 mg/kg, route intraperitoneal; conditions: in vivo; how it was run: as §1
Mus musculus [18] = assay: Reduction of PTEN mRNA level in ip dosed BALB/c mouse liver administered twice a week for 3 weeks measured after 72 hrs of last dose; type: functional; how it was run: as §1
Mus musculus [19] = assay: Hepatotoxicity in BALB/c mouse assessed as increase in liver ALT level at 7.2 mg/kg, ip administered twice a week for 3 weeks measured after 72 hrs of last dose; type: toxicity, organism-based; set-up: dose 7.2 mg/kg, route intraperitoneal; conditions: in vivo; how it was run: as §1
bEND = assay: Reduction in mouse PTEN mRNA level expressed in mouse bEND cells; type: functional, cell-based
How it was run: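 bEND mouse brain endothelial cells transfected with ASO using lipofectin; PTEN mRNA reduction measured over a dose range; IC50 taken from dose-response curves.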

SMILES: COCCO[C@@H]1[C@H](O)[C@@H](COP(O)(=S)O[C@H]2[C@@H](OCCOC)[C@H](n3cc(C)c(=O)[nH]c3=O)O[C@@H]2COP(O)(=S)O[C@H]2[C@@H](OCCOC)[C@H](n3cnc4c(=O)[nH]c(N)nc43)O[C@@H]2COP(O)(=S)O[C@H]2[C@@H](OCCOC)[C@H](n3cc(C)c(N)nc3=O)O[C@@H]2COP(O)(=S)O[C@H]2[C@@H](OCCOC)[C@H](n3cc(C)c(=O)[nH]c3=O)O[C@@H]2COP(O)(=S)O[C@H]2[C@@H](O)[C@H](n3cnc4c(N)ncnc43)O[C@@H]2COP(O)(=S)O[C@H]2[C@@H](O)[C@H](n3cnc4c(=O)[nH]c(N)nc43)O[C@@H]2COP(O)(=S)O[C@H]2[C@@H](O)[C@H](n3cc(C)c(N)nc3=O)O[C@@H]2COP(O)(=S)O[C@H]2[C@@H](O)[C@H](n3cc(C)c(N)nc3=O)O[C@@H]2COP(O)(=S)O[C@H]2C[C@H](n3cc(C)c(=O)[nH]c3=O)O[C@@H]2COP(O)(=S)O[C@H]2[C@@H](O)[C@H](n3cc(C)c(N)nc3=O)O[C@@H]2COP(O)(=S)O[C@H]2C[C@H](n3cc(C)c(=O)[nH]c3=O)O[C@@H]2COP(O)(=S)O[C@H]2[C@@H](O)[C@H](n3cnc4c(=O)[nH]c(N)nc43)O[C@@H]2COP(O)(=S)O[C@H]2[C@@H](O)[C@H](n3cnc4c(=O)[nH]c(N)nc43)O[C@@H]2COP(O)(=S)O[C@H]2[C@@H](O)[C@H](n3cnc4c(N)ncnc43)O[C@@H]2COP(O)(=S)O[C@H]2[C@@H](OCCOC)[C@H](n3cc(C)c(=O)[nH]c3=O)O[C@@H]2COP(O)(=S)O[C@H]2[C@@H](OCCOC)[C@H](n3cc(C)c(=O)[nH]c3=O)O[C@@H]2COP(O)(=S)O[C@H]2[C@@H](OCCOC)[C@H](n3cc(C)c(=O)[nH]c3=O)O[C@@H]2COP(O)(=S)O[C@H]2[C@@H](OCCOC)[C@H](n3cnc4c(=O)[nH]c(N)nc43)O[C@@H]2COP(O)(=S)O[C@H]2[C@@H](OCCOC)[C@H](n3cnc4c(N)ncnc43)O[C@@H]2CO)O[C@H]1n1cc(C)c(N)nc1=O (stereo not given in full)
- Activity (Mus musculus [1]): Active
- Activity (Mus musculus [2]): Non-toxic
- ED50 (Mus musculus [3]): 36 mg/kg
- Activity (Mus musculus [4]): Active
- Activity (Mus musculus [5]): Non-toxic
- Activity (Mus musculus [6]): Non-toxic
- Activity (Mus musculus [7]): Non-toxic
- Activity (Mus musculus [8]): Non-toxic
- Activity (Mus musculus [9]): Active
- Activity (Mus musculus [10]): Non-toxic
- Activity (Mus musculus [11]): Non-toxic
- Activity (Mus musculus [12]): Non-toxic
- Activity (Mus musculus [13]): Non-toxic
- Tm (Mus musculus [14]): 67.9 °C
- Activity (Mus musculus [15]): Non-toxic
- Activity (Mus musculus [16]): Non-toxic
- Activity (Mus musculus [17]): Non-toxic
- ED50 (Mus musculus [18]): 9.5 mg/kg
- Activity (Mus musculus [19]): Non-toxic
- IC50 (bEND): 6.2 nM
